Reference: paper PMC8757366 (ACS Omega, 2021)
Square brackets hold non-standard residues; d marks the D form. Peptide text beside a SMILES is read from it. * marks the point of attachment. Phe(3,4-(OMe)2) = COc1ccc(C[C@H](N)C(=O)O)cc1OC; Phe(F5) = N[C@@H](Cc1c(F)c(F)c(F)c(F)c1F)C(=O)O; Lys(Et,iPr) = CCN(CCCC[C@H](N)C(=O)O)C(C)C; Cha = N[C@@H](CC1CCCCC1)C(=O)O; Nicotinoyl = O=C(c1cccnc1)*; X1 = Nc1cc(C(=O)*)ccc1Br

How the values were obtained:
CBX5 chromodomain = CBX5 chromodomain (Homo sapiens, UniProt P45973); test: TR-FRET competition assay, CBX5; assay type: binding; conditions: for affinity improvement toward CBX5 over UNC5191 by TR-FRET: compared to UNC5191; for selectivity for CBX5 over CBX7: from TR-FRET IC50 values
Chain of CBX5 chromodomain (P45973 18-75): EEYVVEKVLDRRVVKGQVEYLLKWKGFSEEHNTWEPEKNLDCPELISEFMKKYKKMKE
Outline: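 Competition of biotinylated peptide tracer P42 from His-tagged chromodomain: CBX5 30 nM with 30 nM tracer, MPP8 25 nM with 50 nM tracer. Detection with 10 nM ULight-anti-6xHis and 2 nM Eu-streptavidin in 20 mM Tris pH 7.5, 150 mM NaCl, 0.05% Tween 20, 2 mM DTT. 1 h equilibration in dark; 665/615 nm ratio. 0–100% scale against DMSO and 100 μM UNC5241. Four-parameter IC50 fit; mean ± SD of three replicates.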

CBX5 (HP1α) chromodomain = CBX5 (HP1α) chromodomain (Homo sapiens, UniProt P45973); test: Isothermal titration calorimetry; assay type: binding; conditions: for Kd: CBX5 ITC Kd, 25 °C
Chain of CBX5 (HP1α) chromodomain (P45973 18-75): as above
Outline: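 Run at 25 °C in 25 mM Tris–HCl pH 7.5, 150 mM NaCl, 2 mM β-mercaptoethanol. His-tagged chromodomain expressed in E. coli and purified by Ni affinity and size exclusion; concentration by Edelhoch method. Typically 50 μM protein with 0.5 mM compound or 100 μM with 1.0 mM, always 10:1. One 0.2 μL injection, then 26 × 1.5 μL at 180 s spacing; first point deleted; one-site fit. Mean ± SD of at least two replicates.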

CCN(CCCC[C@H](NC(=O)[C@H](CC(C)C)NC(=O)[C@H](C)NC(=O)[C@H](Cc1c(F)c(F)c(F)c(F)c1F)NC(=O)c1cccnc1)C(=O)N[C@@H](CO)C(N)=O)C(C)C [UNC4869, N-((8S,11S,14S,17S)-8-(((S)-1-Amino-3-hydroxy-1-oxopropan-2-yl)carbamoyl)-3-ethyl-11-isobutyl-2,14-dimethyl-10,13,16-trioxo-18-(perfluorophenyl)-3,9,12,15-tetraazaoctadecan-17-yl)nicotinamide] (Nicotinoyl-[Phe(F5)]AL[Lys(Et,iPr)]S-NH2)
affinity improvement toward CBX5 over UNC5191 by TR-FRET (CBX5 chromodomain): about 3 fold | selectivity for CBX5 over CBX7 (CBX5 chromodomain): 26 fold

CCN(CCCC[C@H](NC(=O)[C@H](CC(C)C)NC(=O)[C@H](C)NC(=O)[C@H](Cc1ccccc1)NC(=O)c1cccnc1)C(=O)N[C@@H](CO)C(N)=O)C(C)C [UNC5191, N-((8S,11S,14S,17S)-8-(((S)-1-Amino-3-hydroxy-1-oxopropan-2-yl)carbamoyl)-3-ethyl-11-isobutyl-2,14-dimethyl-10,13,16-trioxo-18-phenyl-3,9,12,15-tetraazaoctadecan-17-yl)nicotinamide] (Nicotinoyl-FAL[Lys(Et,iPr)]S-NH2)
Kd (CBX5 (HP1α) chromodomain; one site binding model): 6930 ± 820 nM

CCN(CCCC[C@H](NC(=O)[C@H](CC(C)C)NC(=O)[C@H](C)NC(=O)[C@H](CC1CCCCC1)NC(=O)c1cccnc1)C(=O)N[C@@H](CO)C(N)=O)C(C)C [UNC6383, N-((8S,11S,14S,17S)-8-(((S)-1-Amino-3-hydroxy-1-oxopropan-2-yl)carbamoyl)-18-cyclohexyl-3-ethyl-11-isobutyl-2,14-dimethyl-10,13,16-trioxo-3,9,12,15-tetraazaoctadecan-17-yl)nicotinamide] (Nicotinoyl-[Cha]AL[Lys(Et,iPr)]S-NH2)
selectivity for CBX5 over CBX7 (CBX5 chromodomain): 11 fold

CCN(CCCC[C@H](NC(=O)[C@H](Cc1ccccc1)NC(=O)[C@H](C)NC(=O)[C@H](Cc1ccccc1)NC(=O)c1cccnc1)C(=O)N[C@@H](CO)C(N)=O)C(C)C [UNC6384, N-((8S,11S,14S,17S)-8-(((S)-1-Amino-3-hydroxy-1-oxopropan-2-yl)carbamoyl)-11-benzyl-3-ethyl-2,14-dimethyl-10,13,16-trioxo-18-phenyl-3,9,12,15-tetraazaoctadecan-17-yl)nicotinamide] (Nicotinoyl-FAF[Lys(Et,iPr)]S-NH2)
Kd (CBX5 (HP1α) chromodomain; one site binding model): 3380 nM

CCN(CCCC[C@H](NC(=O)[C@H](Cc1ccc(OC)c(OC)c1)NC(=O)[C@H](C)NC(=O)[C@H](Cc1ccccc1)NC(=O)c1cccnc1)C(=O)N[C@@H](CO)C(N)=O)C(C)C [UNC6392, N-((8S,11S,14S,17S)-8-(((S)-1-Amino-3-hydroxy-1-oxopropan-2-yl)carbamoyl)-11-(3,4-dimethoxybenzyl)-3-ethyl-2,14-dimethyl-10,13,16-trioxo-18-phenyl-3,9,12,15-tetraazaoctadecan-17-yl)nicotinamide] (Nicotinoyl-FA[Phe(3,4-(OMe)2)][Lys(Et,iPr)]S-NH2)
Kd (CBX5 (HP1α) chromodomain; one site binding model): 1270 nM | potency for CBX5 relative to UNC6384 by ITC (CBX5 (HP1α) chromodomain; ITC Kd compared to UNC6384): 2 fold

CCN(CCCC[C@H](NC(=O)[C@H](Cc1ccc(OC)c(OC)c1)NC(=O)[C@H](C)NC(=O)[C@H](CC1CCCCC1)NC(=O)c1ccc(Br)c(N)c1)C(=O)N[C@@H](CO)C(N)=O)C(C)C [UNC7047, 3-Amino-N-((8S,11S,14S,17S)-8-(((S)-1-amino-3-hydroxy-1-oxopropan-2-yl)carbamoyl)-18-cyclohexyl-11-(3,4-dimethoxybenzyl)-3-ethyl-2,14-dimethyl-10,13,16-trioxo-3,9,12,15-tetraazaoctadecan-17-yl)-4-bromobenzamide] (X1-[Cha]A[Phe(3,4-(OMe)2)][Lys(Et,iPr)]S-NH2)
IC50 (CBX5 chromodomain): 79 ± 40 nM | affinity improvement toward CBX5 over UNC5191 by TR-FRET (CBX5 chromodomain): 80 fold | Kd (CBX5 (HP1α) chromodomain; mean ± SD of three replicates): 237 ± 68 nM | potency for CBX5 relative to UNC5191 by ITC (CBX5 (HP1α) chromodomain; ITC Kd compared to UNC5191): 30 fold
